Assay results from ChEMBL document CHEMBL3992497, “Synthesis, structure-activity relationships and biological evaluation of 7-phenyl-pyrroloquinolinone 3-amide derivatives as potent antimitotic agents” (Eur J Med Chem, 2017).

What was measured:
MCF7 = assay: Antiproliferative activity against human MCF7 cells after 72 hrs by MTT assay; format: functional; conditions: MCF7, 72 h
How it was run: (§1)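 Compounds from 10 mM DMSO stocks. Cells seeded at 8 × 10^3 per well and held 18 h at 37 °C in humidified 5% CO2. Medium was then replaced with fresh medium holding graded compound concentrations, in triplicate, for 72 h at 37 °C. Viability was read by MTT. GI50 is the concentration giving 50% inhibition of proliferation. Mean ± SE of ≥3 independent dose-response experiments.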

CCRF-CEM = assay: Antiproliferative activity against human CCRF-CEM cells after 72 hrs by MTT assay; format: functional; how it was run: as §1
Jurkat = assay: Antiproliferative activity against human Jurkat cells after 72 hrs by MTT assay; format: functional; how it was run: as §1
THP-1 = assay: Antiproliferative activity against human THP1 cells after 72 hrs by MTT assay; format: functional; conditions: THP-1, 72 h; how it was run: as §1
HT-29 = assay: Antiproliferative activity against human HT-29 cells after 72 hrs by MTT assay; format: functional; conditions: HT-29, 72 h; how it was run: as §1
HL-60 = assay: Antiproliferative activity against human HL60 cells after 72 hrs by MTT assay; format: functional; conditions: HL-60, 72 h; how it was run: as §1
RS4-11 = assay: Antiproliferative activity against human RS4:11 cells after 72 hrs by MTT assay; format: functional; conditions: RS4-11, 72 h; how it was run: as §1
HeLa = assay: Antiproliferative activity against human HeLa cells after 72 hrs by MTT assay; format: functional; how it was run: as §1
A549 = assay: Antiproliferative activity against human A549 cells after 72 hrs by MTT assay; format: functional; conditions: A549, 72 h; how it was run: as §1
SEM cells = assay: Antiproliferative activity against human SEM cells after 72 hrs by MTT assay; format: functional; how it was run: as §1
MV4-11 = assay: Antiproliferative activity against human MV4-11 cells after 72 hrs by MTT assay; format: functional; conditions: MV4-11, 72 h; how it was run: as §1
[1] = Inhibition of bovine brain tubulin assembly preincubated for 20 mins followed by GTP addition by turbidometric method; set-up: species or system Bos taurus
How it was run: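 Varying compound concentrations pre-incubated with 10 μM bovine brain tubulin in glutamate buffer at 30 °C, then chilled to 0 °C. GTP added to 0.4 mM final, mixture warmed to 30 °C, turbidity followed at 350 nm.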

Bos taurus = species on record: Bos taurus; assay: Inhibition of [3H]colchicine binding to bovine brain tubulin at 5 uM relative to control
How it was run: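 Reaction mixtures held 1 μM tubulin, 5 μM [3H]colchicine and 5 μM test compound. Inhibition of bound radiolabel measured relative to control.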

Liver = assay: Drug level in human liver microsomes treated with 3-Benzoyl-7-phenyl-6H-pyrrolo[3,2-f]quinolin-9-one at 10 uM after 60 mins by fluorescence based HPLC analysis; format: ADME, microsome; conditions: 1 h
How it was run: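 Compound at 10 μM final in 0.1 M KH2PO4 pH 7.4 with 1.0 mg/mL pooled mixed-gender human liver microsomes, without or with 1 mM NADPH; buffer-only controls. Started with microsomes after 3-min equilibration and run at 37 °C for 0–60 min. Stopped with ice-cold acetonitrile, centrifuged, supernatant run on C18 HPLC with fluorescence detection (ex 344/em 493 nm). % remaining from peak area versus 0 min. Mean ± SD, n = 3–4.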

| Compound | GI50 (MCF7) | GI50 (CCRF-CEM) | GI50 (Jurkat) | GI50 (THP-1) | GI50 (HT-29) | GI50 (HL-60) | GI50 (RS4-11) | GI50 (HeLa) | GI50 (A549) | GI50 (SEM cells) | GI50 (MV4-11) | IC50 [1] | inhibition (Bos taurus) | Drug metabolism (Liver) |
| --- | --- | --- | --- | --- | --- | --- | --- | --- | --- | --- | --- | --- | --- | --- |
| CS(=O)(=O)N1CCc2c1ccc1[nH]c(-c3ccccc3)cc(=O)c21 | 521 nM | 235 nM | 372 nM | 71 nM | 623 nM | 291 nM | 35 nM | 563 nM | 451 nM | 271 nM | 352 nM |  |  |  |
| O=C(NC1CC1)n1ccc2c3c(=O)cc(-c4ccccc4)[nH]c3ccc21 | 96 nM | 92 nM | 145 nM | 66 nM | 255 nM | 155 nM | 27 nM | 212 nM | 171 nM | 11 nM | 85 nM | 2200 nM | 18% |  |
| Cc1ccc(S(=O)(=O)n2ccc3c4c(=O)cc(-c5ccccc5)[nH]c4ccc32)cc1 | 195 nM | 32 nM | 55 nM | 222 nM | 5 nM | 335 nM | 48 nM | 26 nM | 52 nM | 33 nM | 65 nM | 1100 nM | 37% |  |
| O=c1cc(-c2ccccc2)[nH]c2ccc3[nH]ccc3c12 |  |  |  |  |  |  |  |  |  |  |  |  |  | Metabolite_Detected |
| O=c1cc(-c2ccccc2)[nH]c2ccc3c(ccn3S(=O)(=O)c3ccc(C(F)(F)F)cc3)c12 | 5 nM | 32 nM | 81 nM | 42 nM | 23 nM | 39 nM | 147 nM | 22 nM | 63 nM | 33 nM | 86 nM | 2400 nM | 29% |  |
| O=C(c1ccccc1)N1CCc2cc3[nH]c(-c4ccccc4)cc(=O)c3cc21 | 6320 nM | 818 nM | 2320 nM | 2320 nM | 5440 nM | 3740 nM | 132 nM | 1450 nM | 3560 nM | 1660 nM | 1980 nM |  |  |  |
